Assay results: ChEMBL document CHEMBL1255376, “Comparative surveillance study of telavancin activity against recently collected gram-positive clinical isolates from across the United States” (2008)
Converted amounts (≈) assume the structure as drawn.

Experiments:
[1] = test system: Staphylococcus haemolyticus; assay: Antibacterial activity against methicillin-susceptible coagulase-negative Staphylococcus haemolyticus clinical isolate by broth microdilution method; assay type: functional
Method in brief: (§1)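 MICs by CLSI broth microdilution in frozen trays pre-loaded with serial dilutions of each agent. Quality-control strains run in parallel: E. faecalis ATCC 29212 and ATCC 51299, S. aureus ATCC 29213, S. pneumoniae ATCC 49619. Comparator susceptibility categories follow CLSI breakpoints. Methicillin resistance in staphylococci assigned from the oxacillin MIC.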

Enterococcus faecium [2] = assay: Antibacterial activity against vancomycin-susceptible Enterococcus faecium clinical isolate by broth microdilution method; assay type: functional
Method in brief: (§2)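 MIC by CLSI broth microdilution in frozen microtiter trays holding serial dilutions of each agent, prepared from standard laboratory powders. E. faecalis ATCC 29212 and ATCC 51299, S. aureus ATCC 29213 and S. pneumoniae ATCC 49619 run in parallel as quality-control strains. Comparator susceptibility interpreted with CLSI breakpoints.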

Streptococcus pneumoniae = assay: Antibacterial activity against penicillin resistant Streptococcus pneumoniae clinical isolate by broth microdilution method; assay type: functional; method in brief: as §1
Staphylococcus warneri [3] = assay: Antibacterial activity against methicillin-resistant coagulase-negative Staphylococcus warneri clinical isolate by broth microdilution method; assay type: functional; method in brief: as §1
Staphylococcus [4] = assay: Antibacterial activity against methicillin-susceptible coagulase-negative unspeciated Staphylococcus clinical isolate by broth microdilution method; assay type: functional; method in brief: as §1
Staphylococcus simulans = assay: Antibacterial activity against methicillin-susceptible coagulase-negative Staphylococcus simulans clinical isolate by broth microdilution method; assay type: functional; method in brief: as §1
Staphylococcus [5] = assay: Antibacterial activity against daptomycin-nonsusceptible coagulase-negative Staphylococcus isolate 1285835 by broth microdilution method; assay type: functional; method in brief: as §2
Streptococcus sanguinis = assay: Antibacterial activity against Streptococcus sanguinis clinical isolate by broth microdilution method; assay type: functional; method in brief: as §2
Staphylococcus aureus [6] = assay: Antibacterial activity against vancomycin-intermediate methicillin-resistant Staphylococcus aureus NRS17 by broth microdilution method; assay type: functional
Method in brief: (§3)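 VISA and VRSA strains from the NARSA repository were tested separately from the surveillance isolates. MICs by CLSI broth microdilution in frozen trays with serial dilutions. Quality-control strains run in parallel. Susceptibility categories follow CLSI breakpoints, and methicillin resistance was assigned from the oxacillin MIC.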

Staphylococcus aureus [7] = assay: Antibacterial activity against vancomycin-, methicillin-resistant Staphylococcus aureus VRS3 by broth microdilution method; assay type: functional; method in brief: as §3
Staphylococcus warneri [8] = assay: Antibacterial activity against methicillin-susceptible coagulase-negative Staphylococcus warneri clinical isolate by broth microdilution method; assay type: functional; method in brief: as §1
Staphylococcus capitis = assay: Antibacterial activity against methicillin-susceptible coagulase-negative Staphylococcus capitis clinical isolate by broth microdilution method; assay type: functional; method in brief: as §1
Enterococcus faecalis [9] = assay: Antibacterial activity against vancomycin-resistant and teichoplanin-susceptible Enterococcus faecalis clinical isolate by broth microdilution method; assay type: functional; method in brief: as §1
[10] = test system: Staphylococcus saprophyticus; assay: Antibacterial activity against methicillin-susceptible coagulase-negative Staphylococcus saprophyticus clinical isolate by broth microdilution method; assay type: functional; method in brief: as §1
Enterococcus faecium [11] = assay: Antibacterial activity against linezolid/daptomycin-nonsusceptible vancomycin-susceptible Enterococcus faecium clinical isolate by broth microdilution method; assay type: functional; method in brief: as §1
Staphylococcus aureus [12] = assay: Antibacterial activity against daptomycin-nonsusceptible Staphylococcus aureus isolate 1171055 by broth microdilution method; assay type: functional; method in brief: as §1
Staphylococcus aureus [13] = assay: Antibacterial activity against vancomycin-intermediate methicillin-susceptible Staphylococcus aureus NRS56 by broth microdilution method; assay type: functional; method in brief: as §3
Staphylococcus aureus [14] = assay: Antibacterial activity against vancomycin-intermediate methicillin-resistant Staphylococcus aureus NRS1 by broth microdilution method; assay type: functional; method in brief: as §3
Staphylococcus aureus [15] = assay: Antibacterial activity against daptomycin-nonsusceptible Staphylococcus aureus isolate 1285404 by broth microdilution method
Staphylococcus aureus [16] = assay: Antibacterial activity against vancomycin-intermediate methicillin-resistant Staphylococcus aureus NRS118 by broth microdilution method; assay type: functional; method in brief: as §3
Staphylococcus aureus [17] = assay: Antibacterial activity against daptomycin-nonsusceptible Staphylococcus aureus isolate 1176127 by broth microdilution method; assay type: functional; method in brief: as §1
Enterococcus faecium [18] = assay: Antibacterial activity against linezolid/daptomycin-nonsusceptible vancomycin-resistant Enterococcus faecium clinical isolate by broth microdilution method; assay type: functional; method in brief: as §1
Enterococcus faecalis [19] = assay: Antibacterial activity against linezolid/daptomycin-nonsusceptible vancomycin-susceptible Enterococcus faecalis clinical isolate by broth microdilution method; assay type: functional; method in brief: as §1
Enterococcus = assay: Antibacterial activity against vancomycin-susceptible Enterococcus; assay type: functional; method in brief: as §2
Staphylococcus aureus [20] = assay: Antibacterial activity against vancomycin-intermediate methicillin-resistant Staphylococcus aureus NRS74 by broth microdilution method; assay type: functional; method in brief: as §3
Staphylococcus aureus [21] = assay: Antibacterial activity against daptomycin-nonsusceptible Staphylococcus aureus isolate 1171063 by broth microdilution method; assay type: functional; method in brief: as §1
Staphylococcus aureus [22] = assay: Antibacterial activity against vancomycin-intermediate methicillin-resistant Staphylococcus aureus NRS12 by broth microdilution method; assay type: functional; method in brief: as §3

SMILES: CN[C@H](CC(C)C)C(=O)N[C@H]1C(=O)N[C@@H](CC(N)=O)C(=O)N[C@H]2C(=O)N[C@H]3C(=O)N[C@H](C(=O)N[C@H](C(=O)O)c4cc(O)cc(O)c4-c4cc3ccc4O)[C@H](O)c3ccc(c(Cl)c3)Oc3cc2cc(c3O[C@@H]2O[C@H](CO)[C@@H](O)[C@H](O)[C@H]2O[C@H]2C[C@](C)(N)[C@H](O)[C@H](C)O2)Oc2ccc(cc2Cl)[C@H]1O [VANCOMYCIN]
- MIC50 [1]: 1 µg/mL (≈ 0.69 µM)
- MIC90 [1]: 2 µg/mL (≈ 1.38 µM)
- MIC (Enterococcus faecium [2]): ≤ 0.5 µg/mL
- MIC50 (Enterococcus faecium [2]): ≤ 0.5 µg/mL
- MIC90 (Enterococcus faecium [2]): 1 µg/mL (≈ 0.69 µM)
- MIC (Streptococcus pneumoniae): 0.25 µg/mL (≈ 0.173 µM)
- MIC50 (Streptococcus pneumoniae): 0.25 µg/mL (≈ 0.173 µM)
- MIC90 (Streptococcus pneumoniae): 0.5 µg/mL (≈ 0.345 µM)
- MIC50 (Staphylococcus warneri [3]): 2 µg/mL (≈ 1.38 µM)
- MIC90 (Staphylococcus warneri [3]): 2 µg/mL (≈ 1.38 µM)
- MIC50 (Staphylococcus [4]): 1 µg/mL (≈ 0.69 µM)
- MIC90 (Staphylococcus [4]): 2 µg/mL (≈ 1.38 µM)
- MIC50 (Staphylococcus simulans): 1 µg/mL (≈ 0.69 µM)
- MIC90 (Staphylococcus simulans): 2 µg/mL (≈ 1.38 µM)
- MIC (Staphylococcus [5]): 2 µg/mL (≈ 1.38 µM)
- MIC50 (Streptococcus sanguinis): 0.5 µg/mL (≈ 0.345 µM)
- MIC90 (Streptococcus sanguinis): 0.5 µg/mL (≈ 0.345 µM)
- MIC (Staphylococcus aureus [6]): 8 µg/mL (≈ 5.52 µM)
- MIC (Staphylococcus aureus [7]): > 32 µg/mL
- MIC50 (Staphylococcus warneri [8]): 1 µg/mL (≈ 0.69 µM)
- MIC90 (Staphylococcus warneri [8]): 2 µg/mL (≈ 1.38 µM)
- MIC50 (Staphylococcus capitis): 1 µg/mL (≈ 0.69 µM)
- MIC90 (Staphylococcus capitis): 2 µg/mL (≈ 1.38 µM)
- MIC (Enterococcus faecalis [9]): 32 µg/mL (≈ 22.1 µM)
- MIC50 [10]: 1 µg/mL (≈ 0.69 µM)
- MIC90 [10]: 2 µg/mL (≈ 1.38 µM)

SMILES: CCCCCCCCCCNCCN[C@@]1(C)C[C@H](O[C@H]2[C@H](Oc3c4cc5cc3Oc3ccc(cc3Cl)[C@@H](O)[C@@H](NC(=O)[C@@H](CC(C)C)NC)C(=O)N[C@@H](CC(N)=O)C(=O)N[C@H]5C(=O)N[C@H]3C(=O)N[C@H](C(=O)N[C@H](C(=O)O)c5cc(O)c(CNCP(=O)(O)O)c(O)c5-c5cc3ccc5O)[C@H](O)c3ccc(c(Cl)c3)O4)O[C@H](CO)[C@@H](O)[C@@H]2O)O[C@@H](C)[C@H]1O [TELAVANCIN]
- MIC50 [1]: 0.25 µg/mL (≈ 0.142 µM)
- MIC90 [1]: 0.5 µg/mL (≈ 0.285 µM)
- MIC50 (Enterococcus faecium [2]): 0.12 µg/mL (≈ 0.0684 µM)
- MIC90 (Enterococcus faecium [2]): 0.25 µg/mL (≈ 0.142 µM)
- MIC (Enterococcus faecium [11]): 0.06 µg/mL (≈ 0.0342 µM)
- MIC (Staphylococcus aureus [12]): 0.5 µg/mL (≈ 0.285 µM)
- MIC50 (Streptococcus pneumoniae): 0.015 µg/mL (≈ 0.00854 µM)
- MIC90 (Streptococcus pneumoniae): 0.015 µg/mL (≈ 0.00854 µM)
- MIC (Staphylococcus aureus [13]): 1 µg/mL (≈ 0.57 µM)
- MIC50 (Staphylococcus warneri [3]): 0.25 µg/mL (≈ 0.142 µM)
- MIC90 (Staphylococcus warneri [3]): 0.5 µg/mL (≈ 0.285 µM)
- MIC (Staphylococcus aureus [14]): 0.5 µg/mL (≈ 0.285 µM)
- MIC50 (Staphylococcus [4]): 0.25 µg/mL (≈ 0.142 µM)
- MIC90 (Staphylococcus [4]): 0.5 µg/mL (≈ 0.285 µM)
- MIC (Staphylococcus aureus [15]): 0.25 µg/mL (≈ 0.142 µM)
- MIC50 (Staphylococcus simulans): 0.25 µg/mL (≈ 0.142 µM)
- MIC90 (Staphylococcus simulans): 0.5 µg/mL (≈ 0.285 µM)
- MIC (Staphylococcus [5]): 0.5 µg/mL (≈ 0.285 µM)
- MIC50 (Streptococcus sanguinis): 0.03 µg/mL (≈ 0.0171 µM)
- MIC90 (Streptococcus sanguinis): 0.12 µg/mL (≈ 0.0684 µM)
- MIC (Staphylococcus aureus [16]): 0.5 µg/mL (≈ 0.285 µM)
- MIC (Staphylococcus aureus [17]): 0.5 µg/mL (≈ 0.285 µM)
- MIC (Enterococcus faecium [18]): 2 µg/mL (≈ 1.14 µM)
- MIC (Enterococcus faecalis [19]): 1 µg/mL (≈ 0.57 µM)
- MIC (Staphylococcus aureus [6]): 1 µg/mL (≈ 0.57 µM)
- MIC90 (Enterococcus): 1 µg/mL (≈ 0.57 µM)
- MIC (Staphylococcus aureus [7]): 4 µg/mL (≈ 2.28 µM)
- MIC50 (Staphylococcus warneri [8]): 0.25 µg/mL (≈ 0.142 µM)
- MIC90 (Staphylococcus warneri [8]): 0.5 µg/mL (≈ 0.285 µM)
- MIC (Staphylococcus aureus [20]): 1 µg/mL (≈ 0.57 µM)
- MIC (Staphylococcus aureus [21]): 0.5 µg/mL (≈ 0.285 µM)
- MIC (Staphylococcus aureus [22]): 0.5 µg/mL (≈ 0.285 µM)
- MIC50 (Staphylococcus capitis): 0.25 µg/mL (≈ 0.142 µM)
- MIC90 (Staphylococcus capitis): 0.5 µg/mL (≈ 0.285 µM)
- MIC (Enterococcus faecalis [9]): 0.25 µg/mL (≈ 0.142 µM)
- MIC50 [10]: 0.25 µg/mL (≈ 0.142 µM)
- MIC90 [10]: 0.5 µg/mL (≈ 0.285 µM)
